Assay outcomes from PubChem BioAssay.
The list is not random: actives were taken first. Their share in the collection is about 3.5%.
NF-kB expr up = activators of NF-kB expression in neurons, primary screen, cell-based, HTS. human neuronal cells, NF-kB reporter expression; stronger effect = higher value. fold change at 12.5 µM. 190,000 compounds, 1.6% hits; in the data active = fold change above about 3.3
FLuc inh counter = firefly luciferase enzyme inhibitors, primary screen, artefact control for luciferase-based inhibitor screens, biochemical, luminescence, ATPLite; inhibition, % at 10 µM; 10 min; Luciferin 4-monooxygenase (Photinus pyralis), P08659; AID 1006, 2008; 200,000 compounds, 1.5% hits;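 active = inhibition above about 50% when tested at 10 µM, limit read from the data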
Target sequence (P08659 whole entry, looked up): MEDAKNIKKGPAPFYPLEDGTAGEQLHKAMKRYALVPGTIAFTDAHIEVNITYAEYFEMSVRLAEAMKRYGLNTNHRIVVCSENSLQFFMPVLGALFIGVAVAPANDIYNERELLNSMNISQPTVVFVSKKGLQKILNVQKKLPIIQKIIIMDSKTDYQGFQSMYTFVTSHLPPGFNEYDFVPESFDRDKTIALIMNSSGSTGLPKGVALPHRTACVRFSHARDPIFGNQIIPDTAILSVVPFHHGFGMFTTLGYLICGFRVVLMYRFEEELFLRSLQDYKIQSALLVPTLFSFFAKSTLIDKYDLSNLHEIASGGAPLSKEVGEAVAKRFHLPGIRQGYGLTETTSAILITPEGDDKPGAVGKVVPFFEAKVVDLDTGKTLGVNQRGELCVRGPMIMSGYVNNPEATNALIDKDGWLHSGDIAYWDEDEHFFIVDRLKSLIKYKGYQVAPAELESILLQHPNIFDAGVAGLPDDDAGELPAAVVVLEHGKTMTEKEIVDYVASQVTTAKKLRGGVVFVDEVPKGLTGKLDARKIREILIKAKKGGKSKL
STAT1 activator = STAT1 signaling activators, primary screen, cell-based, HTS, luciferase reporter; activation (% of control), % at 5.5 µM; AID 932, 2007; NIH 3T3 STAT1-luciferase reporter, IFN-gamma, luminescence; 100% = IFN-gamma alone, no compound; 200,000 compounds, 2.6% hits;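 active = activation above the screen-wide mean activation plus 3 SD, cut at about 130% in these data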;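 also: raw ratio to IFN-gamma control signal so 100% means no change and 0% no light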
APP 5'UTR act = activators of APP 5'UTR luciferase reporter, primary screen, SH-SY5Y cells; SH-SY5Y APP 5'UTR luciferase reporter, luminescence; zero percent = DMSO vehicle wells; 190,000 compounds, 1% hits; activation, % at 2 µM;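 active = activation above a set limit, based on mean plus 3 SD of controls, cut at about 140% in these data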
FLuc stim CS = FLuc activators, initial screening, artefact control for FLuc-dependent activation tests, biochemical, ATPlite luminescence; activation factor at 10 µM; Luciferin 4-monooxygenase (Photinus pyralis), P08659; 200,000 tested, under 10 active; ATPlite luciferase biochemical, 10 min; 0 = ATP-free wells, 1 = DMSO control;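 active = luciferase activation factor, scaled between plate controls, of at least 2 with compound at 10 µM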
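System: luciferase plus luciferin reagent, cell-free; medium: PBS as buffer for the ATP substrate; dosing: test compounds dosed from 2 mM stocks in 100% DMSO; timing: 10 min post-reagent at room temperature; measured by: luminescence measurement of luciferase light output; evaluation: luciferase activation, seen as luminescence increase over controls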
Pf gamet viab = late stage P. falciparum gametocyte viability inhibitors, primary screen, ATP luminescence, HTS. P. falciparum stage V gametocytes, 24 h. inhibition, % at 10.9 µM. 150,000 compounds, 0.065% hits. AID 743093, 2013;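 active = inhibition above the mean plus 3 SD of compounds within the control limits, set per campaign, cut at about 38% in these data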;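 also: 0% = DMSO wells and 100% = medium only without gametocytes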
* hit, by the source's call.

CC(C)CN=CC1=C(O)c2ccccc2C1=O was read as Pf gamet viab 2.0.
Cc1cccc(C(=O)O/N=C2\CCCc3ccccc32)c1 was read as NF-kB expr up 1.81, FLuc inh counter 80.6*, STAT1 activator 101.1, APP 5'UTR act 4.0, FLuc stim CS 0.2 and Pf gamet viab -29.2.
Screening COc1ccc(OC)c(NC(=O)c2cc3ccccc3o2)c1 returned NF-kB expr up 1.07, FLuc inh counter 3.8, STAT1 activator 107.6, APP 5'UTR act 2.0 and FLuc stim CS 1.
c1ccc(-n2ncc3c2ncn2cnnc32)cc1 was read as NF-kB expr up 0.98, FLuc inh counter 2.2, STAT1 activator 99.3, APP 5'UTR act -2.5 and FLuc stim CS 1.
`CCOC(=O)c1sc(-c2ccc(Br)cc2)cc1N` gave NF-kB expr up 2.5, FLuc inh counter 13.0, STAT1 activator 137.3*, APP 5'UTR act 77.0 and FLuc stim CS 0.9.
`CCn1cc(/C=C/C(=O)c2ccc(O)cc2)c(C)n1` gave NF-kB expr up 3.6*, FLuc inh counter 89.7*, STAT1 activator 116.9, APP 5'UTR act 73.1, FLuc stim CS 0.1 and Pf gamet viab 4.5.
`O=C(Nc1ccc(Cl)cn1)Nc1ccc(Cl)cn1` gave NF-kB expr up 1.38, FLuc inh counter -3.0, STAT1 activator 105.0, APP 5'UTR act -3.1, FLuc stim CS 1 and Pf gamet viab -18.6.
CC(C)CC(=O)Nc1ccc(-c2cn3ccsc3n2)cc1 was read as NF-kB expr up 6.66*, FLuc inh counter 91.6*, STAT1 activator 104.0, APP 5'UTR act 169.3* and FLuc stim CS 0.1.
O=C(O)CSc1cccc[n+]1[O-] was read as NF-kB expr up 1.02, FLuc inh counter -4.4, STAT1 activator 96.5, APP 5'UTR act -2.2, FLuc stim CS 1 and Pf gamet viab -4.9.
For O=C1c2cccc3c([N+](=O)[O-])ccc(c23)C(=O)N1Cc1cccnc1 the results were NF-kB expr up 3.84*, FLuc inh counter -5.2, STAT1 activator 105.7, APP 5'UTR act -82.4, FLuc stim CS 1.1 and Pf gamet viab 8.6.
For COc1ccc(NC(=S)N2CCC(C(=O)c3ccc(F)cc3)CC2)cc1 the results were Pf gamet viab -9.2.
`Cc1ccc(-n2c(C)csc2=N)cc1` gave NF-kB expr up 3.51*, FLuc inh counter 58.9*, STAT1 activator 124.7, APP 5'UTR act 113.2 and FLuc stim CS 0.4.
For O=C(N/N=C/c1cn(-c2ccccc2)nc1-c1ccc2c(c1)OCCO2)c1ccncc1 the results were NF-kB expr up 1.9, FLuc inh counter -0.6, STAT1 activator 148.2*, APP 5'UTR act 133.4, FLuc stim CS 1 and Pf gamet viab -3.2.
CC(=O)c1cccc(NC(=O)c2cc3ccccn3n2)c1 was read as NF-kB expr up 1.92, FLuc inh counter 71.7*, STAT1 activator 121.4, APP 5'UTR act 78.4 and FLuc stim CS 0.3.
Screening CCOC(=O)c1cc2cc3ccccc3cc2[nH]1 returned NF-kB expr up 3.44*, FLuc inh counter 5.7, STAT1 activator 135.6*, APP 5'UTR act 118.1, FLuc stim CS 0.9 and Pf gamet viab -17.6.
O=C(O)Cn1cc(/C=C2\SC(=O)N(c3ccccc3)C2=O)c2ccccc21 was read as NF-kB expr up 1.42, FLuc inh counter 15.4, STAT1 activator 108.1, APP 5'UTR act 27.1, FLuc stim CS 0.8 and Pf gamet viab 13.0.
`Cc1cc(NC(=O)c2cccc(F)c2)ncc1NC(=O)c1ccco1` gave NF-kB expr up 3.64*, FLuc inh counter 11.8, STAT1 activator 117.8, APP 5'UTR act 139.5* and FLuc stim CS 0.9.
`CCOC(=O)N1CCN(C(=O)c2cn(CC)c3ccc(S(=O)(=O)N4CC(C)CC(C)C4)cc3c2=O)CC1` (configuration not stated) gave NF-kB expr up 1.08, FLuc inh counter -9.1, STAT1 activator 97.6, APP 5'UTR act -5.2, FLuc stim CS 1.1 and Pf gamet viab 8.5.
For CC(C)[C@H](NC(=O)c1ccco1)C(=O)OCC(=O)Nc1cccc(F)c1 the results were NF-kB expr up 1.21, FLuc inh counter -5.7, STAT1 activator 98.6, APP 5'UTR act -14.6, FLuc stim CS 1.1 and Pf gamet viab -8.8.
CCCn1nnc2ccccc2c1=O was read as NF-kB expr up 1.2, FLuc inh counter -0.9, STAT1 activator 101.8, APP 5'UTR act 1.0, FLuc stim CS 1 and Pf gamet viab -21.9.
For O=C(N=c1nc2ccccn2s1)c1ccccc1 the results were FLuc inh counter 95.2* and FLuc stim CS 0.
Screening COc1ccc(OC)c(Cc2nnc(CCC(=O)N3CCCCC3c3nccs3)o2)c1 (configuration not stated) returned NF-kB expr up 2.31, FLuc inh counter -1.6, STAT1 activator 134.4*, APP 5'UTR act 35.1 and FLuc stim CS 1.
Screening O=C(c1ccc(F)cc1)C(C(=O)N1CCCCC1)n1ccccc1=O (configuration not stated) returned NF-kB expr up 1.33, FLuc inh counter -1.0, STAT1 activator 94.6, APP 5'UTR act -3.0, FLuc stim CS 1 and Pf gamet viab -32.1.
Screening N/C(=N\OC(=O)c1cccc(Cl)c1)c1ccccn1 returned NF-kB expr up 5.26*, FLuc inh counter 91.3*, STAT1 activator 76.7, APP 5'UTR act 166.3*, FLuc stim CS 0.1 and Pf gamet viab 11.3.
For COc1cc(/C=N/Nc2nc(N3CCCC3)nc(N3CCCC3)n2)ccc1O the results were NF-kB expr up 0.56, FLuc inh counter -1.8, STAT1 activator 100.2, APP 5'UTR act -0.5 and FLuc stim CS 1.
Screening CCCN1C(=O)/C(=C2\SC(N3CCCCC3)=NC2=O)c2ccccc21 returned NF-kB expr up 0.72, FLuc inh counter 70.7*, STAT1 activator 126.8, APP 5'UTR act 19.9 and FLuc stim CS 0.3.
Screening CCOc1ccccc1C1C2=C(COC2=O)Nc2cc3c(cc21)OCO3 (configuration not stated) returned NF-kB expr up 3.34*, FLuc inh counter -7.7, STAT1 activator 109.4, APP 5'UTR act -95.8, FLuc stim CS 1.1 and Pf gamet viab 6.7.
Cc1ccc2nc(NC(=O)COC(=O)c3ccncc3)sc2c1 was read as NF-kB expr up 1.85, FLuc inh counter 7.2, STAT1 activator 123.2, APP 5'UTR act 24.7, FLuc stim CS 0.9 and Pf gamet viab -4.1.
For CC(NC(=O)Cn1c(NCCO)nc2ccccc21)C1CC2CCC1C2 (configuration not stated) the results were NF-kB expr up 1.26, FLuc inh counter 0.0, STAT1 activator 133.5*, APP 5'UTR act 1.4 and FLuc stim CS 1.
O=C(Nc1ccc(N2CCCC2)cc1)c1cccc(F)c1 was read as NF-kB expr up 2.65, FLuc inh counter 59.0*, STAT1 activator 121.0, APP 5'UTR act 230.4*, FLuc stim CS 0.4 and Pf gamet viab 2.8.
`NS(=O)(=O)c1ccc(N/C=C/C(=O)c2ccc(Br)cc2)cc1` gave NF-kB expr up 1.43, FLuc inh counter 5.3, STAT1 activator 142.6*, APP 5'UTR act 49.5, FLuc stim CS 0.9 and Pf gamet viab 16.9.
